Experimental data taken from ChEMBL document CHEMBL1156562, “4-Amino-2-cyanopyrimidines: novel scaffold for nonpeptidic cathepsin S inhibitors” (Bioorg Med Chem Lett, 2008).
Values after ≈ are worked out from the molar mass of the structure shown. Active and inactive are the calls of the source. The calls are words filed in the database; no cut-off is given here.

Tests used:
Homo sapiens = species on record: Homo sapiens; test: Selectivity for human recombinant cathepsin S over human recombinant cathepsin L
Cathepsin S = Cathepsin S (Homo sapiens, UniProt P25774); test: Inhibition of human recombinant cathepsin S by fluorometric assay
Chain of Cathepsin S (P25774 whole entry): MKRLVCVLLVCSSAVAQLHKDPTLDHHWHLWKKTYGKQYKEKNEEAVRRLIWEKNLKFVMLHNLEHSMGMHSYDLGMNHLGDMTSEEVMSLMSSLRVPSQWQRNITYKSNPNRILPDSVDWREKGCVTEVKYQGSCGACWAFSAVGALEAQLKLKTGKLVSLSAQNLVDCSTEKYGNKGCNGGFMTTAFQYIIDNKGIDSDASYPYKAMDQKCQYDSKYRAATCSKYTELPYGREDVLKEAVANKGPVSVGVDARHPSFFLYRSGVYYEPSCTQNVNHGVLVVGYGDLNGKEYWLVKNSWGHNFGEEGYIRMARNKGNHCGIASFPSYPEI
In short: (§1)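 Fluorometric inhibition assay with recombinant human enzymes. Cat K and Cat L used Z-Phe-Arg-AMC as substrate. Cat S used L-Leu-Leu-Arg-AMC as substrate. Values reported as IC50.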

Procathepsin L = Procathepsin L (Homo sapiens, UniProt P07711); test: Inhibition of human recombinant cathepsin L by fluorometric assay; in short: as §1
Chain of Procathepsin L (P07711 whole entry): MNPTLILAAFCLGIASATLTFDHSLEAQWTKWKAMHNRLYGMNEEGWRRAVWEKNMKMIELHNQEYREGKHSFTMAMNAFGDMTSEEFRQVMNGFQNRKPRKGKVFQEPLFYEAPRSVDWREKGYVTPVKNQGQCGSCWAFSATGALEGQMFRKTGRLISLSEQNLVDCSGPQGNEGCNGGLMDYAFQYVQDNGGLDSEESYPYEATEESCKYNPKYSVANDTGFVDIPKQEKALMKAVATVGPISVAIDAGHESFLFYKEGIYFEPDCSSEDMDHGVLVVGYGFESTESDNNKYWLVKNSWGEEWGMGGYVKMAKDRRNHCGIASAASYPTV

Cathepsin K = target: T1, Cathepsin K (Homo sapiens, UniProt P43235); test: Inhibition of human recombinant cathepsin K by fluorometric assay; in short: as §1
T1 sequence (P43235 whole entry): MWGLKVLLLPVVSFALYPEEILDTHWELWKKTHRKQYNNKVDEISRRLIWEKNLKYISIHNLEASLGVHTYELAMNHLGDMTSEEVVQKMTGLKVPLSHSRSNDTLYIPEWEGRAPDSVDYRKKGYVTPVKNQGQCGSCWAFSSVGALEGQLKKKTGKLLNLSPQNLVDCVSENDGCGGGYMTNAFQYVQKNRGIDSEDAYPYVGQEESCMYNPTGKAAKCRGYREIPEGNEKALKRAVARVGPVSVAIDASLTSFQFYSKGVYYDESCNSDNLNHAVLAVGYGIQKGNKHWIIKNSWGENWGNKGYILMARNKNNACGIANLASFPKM

[1] = Clearance in Sprague-Dawley rat at 1 mg/kg, iv and 3 mg/kg, po; format: ADME, organism-based; details: in vivo
In short: (§2)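 Male Sprague-Dawley rats, cassette dosing. Single iv dose of 1 mg/kg and po dose of 3 mg/kg. Clearance and half-life taken from iv data. Bioavailability and po AUC derived from both routes, with AUC dose-normalized to 1 mg/kg. Values are means of n = 3, with n = 2 for some iv groups.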

[2] = Half life in Sprague-Dawley rat at 1 mg/kg, iv; format: ADME, organism-based; set-up: dose 1 mg/kg, route intravenous; details: in vivo; in short: as §2
[3] = target: Cathepsin S (Mus musculus) (UniProt O70370); test: Inhibition of cathepsin S in mouse A20 cells assessed as invariant chain degradation at 1 uM; format: cell-based
In short: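 Mouse A20 cells treated at 1 µM. Cellular cathepsin S activity read out as degradation of invariant chain (Ii).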

[4] = Aqueous solubility at pH 6.8; format: physicochemical
In short: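 Thermodynamic solubility, measured at pH 6.8 and 25 °C.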

[5] = Bioavailability in Sprague-Dawley rat at 1 mg/kg, iv and 3 mg/kg, po; format: ADME, organism-based; details: in vivo; in short: as §2
[6] = Clearance in Sprague-Dawley rat at 1 mg/kg, iv; format: ADME, organism-based; set-up: dose 1 mg/kg, route intravenous; details: in vivo; in short: as §2
Rattus norvegicus = test: Bioavailability in Sprague-Dawley rat at 1 mg/kg, iv; format: ADME, organism-based; details: in vivo; in short: as §2

Compound | IC50 (Cathepsin S) [nM] | IC50 (Procathepsin L) [nM] | IC50 (Cathepsin K) [nM] | further results
CN1CCC(NC(=O)c2cnc(C#N)nc2NCC2CCC3(CC2)CC3)(c2ccccc2)CC1 | 7 | 510 |  | Selectivity ratio (Homo sapiens): > 100
N#Cc1ncc(C(=O)N[C@H](Cc2ccccn2)CN2CCCC2)c(NCC2CCC3(CC2)CC3)n1 | 4 | 480 |  | 
C[C@@](Cc1ccccc1)(CN1CCCC1)NC(=O)c1cnc(C#N)nc1NCC1CCC2(CC1)CC2 | 21 | 840 |  | 
CN1CCC(Oc2ccc(NC(=O)c3cnc(C#N)nc3NCC3CCC4(CC3)CC4)c(-c3ccccc3)c2)CC1 | 3 | 840 |  | clearance [1]: 13.3 mL/min/kg; half-life [2]: > 480 min; Activity [3]: Active; solubility [4]: 2 µg/mL (≈ 3.63 µM); bioavailability [5]: 66%
N#Cc1ncc(C(=O)NCCc2ccccc2)c(NCC2CCC(F)(F)CC2)n1 | 22 | > 3000 | 130 | 
N#Cc1ncc(C(=O)N[C@@H](Cc2ccccc2)CN2CCCC2)c(NCC2CCC3(CC2)CC3)n1 | 23 | 1500 | 200 | 
CN1CCC(Oc2nc(C#N)nc(NCC3CCC4(CC3)CC4)c2C(=O)NCc2ccccc2)CC1 | 1 | 100 |  | 
N#Cc1ncc(C(=O)NCCc2ccccc2)c(NCC2CCCCC2)n1 | 22 | > 2000 | 15 | 
COc1cc(NC(=O)c2cnc(C#N)nc2NCC2CCC3(CC2)CC3)c(-c2ccccc2)cc1OC | 24 | > 3000 | > 1000 | 
CN1CCC(CCOc2cc(NCC3CCC4(CC3)CC4)nc(C#N)n2)CC1 | 22 | 870 | 240 | 
CN1CCC(CCOc2nc(C#N)nc(NCC3CCC4(CC3)CC4)c2C(=O)NCCc2ccccc2)CC1 | < 1 | 10 |  | 

Continued, in another order:

IC50 (Cathepsin S) [nM] | IC50 (Procathepsin L) [nM] | IC50 (Cathepsin K) [nM] | Compound | further results
32 | 2000 | 36 | CN(CC1CCCCC1)c1nc(C#N)ncc1C(=O)NCCc1ccccc1 | 
< 1 | 150 | 44 | N#Cc1ncc(C(=O)N[C@H](Cc2ccccc2)CN2CCCC2)c(NCC2CCC3(CC2)CC3)n1 | clearance [1]: 16.7 mL/min/kg; half-life [2]: 342 min; Activity [3]: Active; Selectivity ratio (Homo sapiens): > 100; solubility [4]: 27 µg/mL (≈ 57.1 µM); bioavailability [5]: 42%
14 | 780 | 9 | N#Cc1ncc(C(=O)NCCc2ccccc2)c(OCC2CCCCC2)n1 | 
< 1 | 270 |  | CN1CCC(CCOc2nc(C#N)nc(NCC3CCC4(CC3)CC4)c2C(=O)NCc2ccccc2)CC1 | 
130 | 1100 | 10 | N#Cc1ncc(C(=O)NCCc2ccccc2)c(NC2CCCCC2)n1 | 
6 | 700 | 170 | CN1CCC(CNC(=O)c2cnc(C#N)nc2NCC2CCC3(CC2)CC3)(c2ccccc2)CC1 | clearance [6]: 173 mL/min/kg; half-life [2]: 198 min; Activity [3]: Active; Selectivity ratio (Homo sapiens): > 100; solubility [4]: 89 µg/mL (≈ 188 µM); F (Rattus norvegicus): 100%
15 | > 3000 | > 3000 | N#Cc1ncc(C(=O)NCCc2ccccc2)c(NCC2CCC3(CC2)CC3)n1 | 
2 | 120 |  | CNC(=O)c1c(NCC2CCC3(CC2)CC3)nc(C#N)nc1OCCC1CCN(C)CC1 | 
< 1 | 64 |  | CN1CCC(COc2nc(C#N)nc(NCC3CCC4(CC3)CC4)c2C(=O)NCc2ccccc2)CC1 | 
2 | 280 | 100 | CN1CCC(CCOc2nc(C#N)nc(NCC3CCC4(CC3)CC4)c2Br)CC1 | clearance [1]: 85 mL/min/kg; half-life [2]: 276 min; solubility [4]: 11 µg/mL (≈ 23.8 µM); bioavailability [5]: 100%
93 | > 3000 | > 3000 | CC1(C)CCC(CNc2nc(C#N)ncc2C(=O)NCCc2ccccc2)CC1 | 
2 | 180 | 140 | CN1CCC(Cc2ccccc2)(NC(=O)c2cnc(C#N)nc2NCC2CCC3(CC2)CC3)CC1 | Selectivity ratio (Homo sapiens): > 100
